This note sets out measurements from ChEMBL document CHEMBL1126664, “Pyrazoline bisphosphonate esters as novel antiinflammatory and antiarthritic agents” (1993).

Each structure is given as a SMILES string.

What all share (type): functional
The test system of test [1] is Rattus norvegicus. The test is described as follows: Inhibition of rat adjuvant induced polyarthritis (AIP) at the dose of 100 mg/kg in the injected paw. Put shortly:
(§1)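 Rats received adjuvant (M. tuberculosis in mineral oil) into the left hindpaw on day 0. Compounds in sterile saline, pH 7.0, were given sc once daily for 28 days, with sc vehicle arthritic controls. Paw volume change in injected and noninjected hindpaws was measured on day 28 by mercury-displacement plethysmography.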

Test [2] has as its system Mus musculus. The test is described as follows: Inhibition of delayed type hypersensitivity granuloma results at 100 mg/kg in wet weight. In a few lines:
(§2)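 Groups of 10 female CF-1 mice (25 g) were sensitised sc over the inguinal lymph node with mBSA emulsion in Freund's incomplete adjuvant plus dextran. Two mBSA-soaked hydroxyapatite disks were implanted per mouse. Sc dosing ran daily from implantation to day 9, then granulomas were excised for wet and dry weights. Student's paired t test.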

For test [3], the system named is Mus musculus. The test is described as follows: Inhibition of antigen-induced arthritis (AIA) in mice at the dose of 100 mg/kg in the non-injected paw.
For test [4], the system named is Rattus norvegicus. The test is described as follows: Inhibition of rat adjuvant induced polyarthritis (AIP) at the dose of 100 mg/kg in the non-injected paw. In a few lines:
as §1

For test [5], the system named is Mus musculus. The test is described as follows: Inhibition of antigen-induced arthritis (AIA) in mice at the dose of 200 mg/kg in the non-injected paw.
The subject of test [6] is Mus musculus. The test is described as follows: Inhibition of delayed type hypersensitivity granuloma results at 100 mg/kg in dry weight. In a few lines:
as §2

For test [7], the system named is Mus musculus. The test is described as follows: Inhibition of antigen-induced arthritis (AIA) in mice at the dose of 50 mg/kg in the non-injected paw.
The subject of test [8] is Rattus norvegicus. The test is described as follows: Inhibition of rat adjuvant induced polyarthritis (AIP) at the dose of 15 mg/kg in the injected paw. In a few lines:
as §1

Test [9] deals with Rattus norvegicus. The test is described as follows: Inhibition of rat adjuvant induced polyarthritis (AIP) at the dose of 15 mg/kg in the non-njected paw. In a few lines: as §1
In test [10] the test system is Mus musculus. The test is described as follows: Inhibition of antigen induced arthritis (AIA) in mice at the dose of 100 mg/kg. In a few lines: (§3)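 Mice were immunised, boosted after 7 days, and challenged 14 days later with 200 μg mBSA in saline into the left rear stifle joint. Dosing was sc in saline at pH 7.0, 5 of 7 days, from challenge (day 0) to day 28. H&E sagittal joint sections were graded 1–5 each for soft tissue inflammation, pannus, and cartilage and bone erosion, then summed (max 20). One-way ANOVA vs vehicle.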

For test [11], the system named is Mus musculus. The test is described as follows: Inhibition of delayed type hypersensitivity granuloma results at 25 mg/kg in dry weight. Put shortly:
as §2

The test system of test [12] is Rattus norvegicus. The test is described as follows: Inhibition of rat adjuvant-induced polyarthritis (AIP) at the dose of 5 mg/kg in the non-injected paw. Put shortly:
as §1

The test system of test [13] is Rattus norvegicus. The test is described as follows: Inhibition of rat adjuvant-induced polyarthritis (AIP) at the dose of 100 mg/kg in the non-injected paw. In a few lines: as §1
Test [14] relates to Mus musculus. The test is described as follows: Inhibition of delayed type hypersensitivity granuloma results at 50 mg/kg in dry weight. Put shortly: as §2
Test [15] has as its system Rattus norvegicus. The test is described as follows: Inhibition of rat adjuvant-induced polyarthritis (AIP) at the dose of 15 mg/kg in the non-injected paw. In a few lines: as §1
The subject of test [16] is Rattus norvegicus. The test is described as follows: Inhibition of rat adjuvant induced polyarthritis (AIP) at the dose of 5 mg/kg in the injected paw. Put shortly:
as §1

Test [17] deals with Rattus norvegicus. The test is described as follows: Inhibition of rat adjuvant induced polyarthritis (AIP) at the dose of 60 mg/kg in the injected paw. In a few lines: as §1
The test system of test [18] is Mus musculus. The test is described as follows: Inhibition of antigen induced arthritis (AIA) in mice at the dose of 50 mg/kg. Put shortly:
as §3

The subject of test [19] is Mus musculus. The test is described as follows: Inhibition of delayed type hypersensitivity granuloma results at 50 mg/kg in wet weight. Put shortly: as §2
For test [20], the system named is Rattus norvegicus. The test is described as follows: Inhibition of rat adjuvant-induced polyarthritis (AIP) at the dose of 60 mg/kg in the non-injected paw. Put shortly: as §1
The test system of test [21] is Mus musculus. The test is described as follows: Inhibition of delayed type hypersensitivity granuloma results at 25 mg/kg in wet weight. In a few lines:
as §2

Test [22] deals with Rattus norvegicus. The test is described as follows: Inhibition of rat adjuvant induced polyarthritis (AIP) at the dose of 15 mg/kg in the non-injected paw. Put shortly:
as §1

Test [23] has as its system Mus musculus. The test is described as follows: Inhibition of antigen-induced arthritis (AIA) in mice at the dose of 100 mg/kg. In a few lines:
as §3

Test [24] has as its system Rattus norvegicus. The test is described as follows: Inhibition of rat adjuvant-induced arthritis (AIP) at the dose of 100 mg/kg in the non-injected paw. Put shortly: as §1
Test [25] relates to Rattus norvegicus. The test is described as follows: Inhibition of rat adjuvant-induced arthritis (AIP) at the dose of 15 mg/kg in the non-injected paw. In a few lines:
as §1

Test [26] concerns Mus musculus. The test is described as follows: Inhibition of antigen-induced arthritis (AIA) in mice at the dose of 25 mg/kg. In a few lines:
as §3

Test [27] deals with Rattus norvegicus. The test is described as follows: Inhibition of rat adjuvant induced arthritis (AIP) at the dose of 60 mg/kg in the non-injected paw. In a few lines:
as §1

Test [28] relates to Mus musculus. The test is described as follows: Inhibition of antigen-induced arthritis (AIA) in mice at the dose of 200 mg/kg. In a few lines:
as §3

For test [29], the system named is Mus musculus. The test is described as follows: Inhibition of antigen-induced arthritis (AIA) in mice at the dose of 50 mg/kg. Put shortly:
as §3

For test [30], the system named is Rattus norvegicus. The test is described as follows: Inhibition of rat adjuvant induced arthritis (AIP) at the dose of 5 mg/kg in the non-injected paw. Put shortly:
as §1

For test [31], the system named is Rattus norvegicus. The test is described as follows: Inhibition of rat adjuvant induced arthritis (AIP) at the dose of 100 mg/kg in the non-injected paw. Put shortly:
as §1

The subject of test [32] is Rattus norvegicus. The test is described as follows: Inhibition of rat adjuvant induced arthritis (AIP) at the dose of 15 mg/kg in the non-injected paw. Put shortly:
as §1

A word on the inhibition in vivo: it is the change of the read-out against control, counted positive when it falls. As to `CCOP(=O)(OCC)C1(P(=O)(OCC)OCC)CC(C(=O)C2CCCCC2)=NN1`, the inhibition in vivo at 100 mg/kg is 16% with Rattus norvegicus [1]; 33% with Mus musculus [2]; 3% with Mus musculus [3]; 29% in the test on Rattus norvegicus [4]; 31% in the test with Mus musculus [6]. Also, in the test on Mus musculus [5], the inhibition in vivo at 200 mg/kg was 11%. The inhibition in vivo at 50 mg/kg in the test with Mus musculus [7] stood at 30%. The inhibition in vivo at 15 mg/kg in the test with Rattus norvegicus [8] is 9%; in the test with Rattus norvegicus [9], 14%.

As for `CCOP(=O)(OCC)C1(P(=O)(OCC)OCC)CC(C(=O)C(C)(C)C)=NN1`, the inhibition in vivo at 100 mg/kg was found to be 16% in the test on Mus musculus [10]; 21% in the test with Rattus norvegicus [1]; 65% in the test on Mus musculus [2]; 76% in the test with Rattus norvegicus [13]; 59% in the test with Mus musculus [6]. The figures for the inhibition in vivo at 25 mg/kg in the test on Mus musculus [11] and in the test with Mus musculus [21] were 38% and 46%, respectively. Also, the inhibition in vivo at 5 mg/kg with Rattus norvegicus [12] amounted to 64%; in the test on Rattus norvegicus [16] it was 27%. The inhibition in vivo at 50 mg/kg came to 48% with Mus musculus [14], 28% in the test on Mus musculus [18] and 51% in the test with Mus musculus [19]. The values for the inhibition in vivo at 15 mg/kg in the test on Rattus norvegicus [15] and in the test with Rattus norvegicus [8] were 55% and 21%, respectively. Further, the inhibition in vivo at 60 mg/kg with Rattus norvegicus [17] came to 38%; with Rattus norvegicus [20], 64%.

As for `CCOP(=O)(OCC)C1(P(=O)(OCC)OCC)CC(C(=O)c2ccc(Cl)cc2Cl)=NN1`, the inhibition in vivo at 100 mg/kg with Rattus norvegicus [1] was 0%; in the test on Mus musculus [2], 55%; with Mus musculus [23], 0%; in the test on Rattus norvegicus [4], 12%; in the test with Mus musculus [6], 44%. Also, the inhibition in vivo at 15 mg/kg was 38% in the test with Rattus norvegicus [22] and 3% with Rattus norvegicus [8].

For `CCOP(=O)(OCC)C1(P(=O)(OCC)OCC)CC(C(=O)c2ccc(Cl)cc2)=NN1`, the inhibition in vivo at 100 mg/kg in the test with Mus musculus [2] was found to be 28%; in the test on Mus musculus [6], 33%.

Turning to `CCOP(=O)(OCC)C1(P(=O)(OCC)OCC)CC(C(=O)c2ccccc2)=NN1Cc1cccc(CN2N=C(C(=O)c3ccccc3)CC2(P(=O)(OCC)OCC)P(=O)(OCC)OCC)c1`, the inhibition in vivo at 100 mg/kg in the test with Mus musculus [6] is -31%.

Take `CCOP(=O)(OCC)C1(P(=O)(OCC)OCC)CC(C(=O)c2cccc(C)c2)=NN1`: the inhibition in vivo at 100 mg/kg came out at 3% in the test with Rattus norvegicus [1]; 41% in the test on Mus musculus [2]; 16% in the test on Mus musculus [3]; 41% in the test on Mus musculus [6]; 50% with Rattus norvegicus [24]. In addition, the inhibition in vivo at 15 mg/kg in the test with Rattus norvegicus [8] came to 6%; in the test on Rattus norvegicus [25], 54%.

On to `CCOP(=O)(OCC)C1(P(=O)(OCC)OCC)CC(C(=O)c2ccccc2F)=NN1`, for which the values for the inhibition in vivo at 100 mg/kg in the test on Mus musculus [2] and in the test with Mus musculus [6] were 20% and 17%, respectively.

`CCOP(=O)(OCC)C1(P(=O)(OCC)OCC)CC(C(=O)c2ccccc2)=NN1`: the inhibition in vivo at 100 mg/kg in the test with Rattus norvegicus [1] was 13%; with Mus musculus [2], 56%; in the test on Mus musculus [23] it was 48%; in the test with Mus musculus [6], 51%; with Rattus norvegicus [31] it was 50%. Also, the results for the inhibition in vivo at 25 mg/kg with Mus musculus [11], in the test on Mus musculus [26] and in the test with Mus musculus [21] were 42%, 16% and 36%, respectively. Further, the inhibition in vivo at 50 mg/kg with Mus musculus [14] stood at 42%; in the test with Mus musculus [19], 33%; in the test with Mus musculus [29] it was 35%. The inhibition in vivo at 5 mg/kg in the test on Rattus norvegicus [16] was 28%; in the test with Rattus norvegicus [30], 50%. Besides, the inhibition in vivo at 60 mg/kg in the test on Rattus norvegicus [27] worked out at 56%; in the test with Rattus norvegicus [17], 23%. In the test with Mus musculus [28], the inhibition in vivo at 200 mg/kg stood at 48%. The inhibition in vivo at 15 mg/kg in the test with Rattus norvegicus [8] is 25%; in the test on Rattus norvegicus [32], 31%.

On to `CCOP(=O)(OCC)C1(P(=O)(OCC)OCC)CC(C(=O)c2ccc(OC)cc2)=NN1`, for which the inhibition in vivo at 100 mg/kg with Rattus norvegicus [1] was determined as 0%; in the test on Mus musculus [2] it was 35%; with Mus musculus [23], 23%; in the test with Rattus norvegicus [4] it was 16%; in the test with Mus musculus [6], 50%. The figures for the inhibition in vivo at 15 mg/kg in the test on Rattus norvegicus [22] and in the test with Rattus norvegicus [8] were 17% and 12%, respectively.
